# Most compounds without a hit are left out; they make up all but 3.1% or so of the library.
# FGF22 binding = shifts melting point of recombinant human FGF22; Q9HCT0; recombinant FGF22 thermal shift, SYPRO orange fluorescence; percent of sucrose octasulfate shift, DMSO zero; activity (Tm shift, normalised), % at 9.99 µM; hit rate 1.5% among 340,000;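 active = mean Tm shift, scaled 0 neutral to 100 positive control, at about 1.3% or above, every replicate too, limit read from the data; inconclusive = no clear call, values can overlap the other calls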
# Target sequence (Q9HCT0 whole entry, looked up): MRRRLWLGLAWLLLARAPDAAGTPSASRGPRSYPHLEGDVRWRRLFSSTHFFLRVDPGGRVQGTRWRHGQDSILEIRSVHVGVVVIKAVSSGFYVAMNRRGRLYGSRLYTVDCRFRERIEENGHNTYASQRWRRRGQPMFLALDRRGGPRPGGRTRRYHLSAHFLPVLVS
# EWS-Fli block = EWS/Fli transcriptional activity inhibition. A673 NR0B1-luciferase reporter, viability-normalised. inhibition, % at 12.6 µM. hit rate 0.67% among 350,000;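 active = mean inhibition of at least 50% after viability correction, with every replicate also passing that limit; inconclusive = mean reaches 50% but only one of two replicates passes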;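 note: firefly luciferase signal divided by Alamar Blue viability fluorescence both relative to DMSO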
# FN deposition inh = fibronectin deposition inhibition. AH1F fibroblasts, Alexa488-fibronectin deposition fluorescence, overnight. inhibition, % at 12.6 µM. hit rate 0.086% among 350,000. AID 743247;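 active = mean inhibition across replicates of 30% or more, regardless of how many single replicates reach that level; inconclusive = mean under 30% yet at least half of replicates reach 30%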;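 note: positive control wells lacked labelled fibronectin entirely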
#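 Test system: AH1F fibroblast monolayer depositing Alexa488-labelled fibronectin into matrix. Input: 10000 cells per well. Technique: fluorescence, ex 485 nm, em 525 nm. Buffer or medium: DMEM plus 2% serum, read in PBS. Timing: 1 h cell adhesion before compound, then overnight fibronectin incubation. Compound: single dose, pinned. Read-out basis: inhibition from reduced deposited-fibronectin fluorescence.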
# PAX8 inh HTS = lowers PAX8-driven luciferase in RMG-I cells | hit rate 1.2% among 360,000 | inhibition, % at 12.6 µM | RMG-I TPO-luciferase reporter, SteadyGlo, 24 h;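 active = mean replicate inhibition at least 60% with every replicate also reaching 60%; inconclusive = only one of the two criteria is met; inactive = mean below 60% and not all replicates reaching 60%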;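 note: luciferase light reporting Pax8 driven TPO promoter activity; plate controls were median of neutral control wells for no effect and mitoxantrone controls for full effect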
# PGC1a acetyl inh = modulators of PGC1a acetylation. hit rate 0.17% among 350,000. U2OS PGC1a acetylation, AlphaScreen anti-acetyl-lysine; with virally co-expressed GCN5 acetyltransferase. inhibition, % at 15.6 µM. AID 651687;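 active = every replicate shows inhibition of at least 40%; inconclusive = mean inhibition at least 40% but some replicate below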;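 note: 0% = neutral control wells and 100% = positive control wells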
# Env fusion inh = inhibitors of HIV Env-mediated cell fusion | HeLa-JRFL Env/CEM21 cell fusion, luciferase | inhibition, % at 12.3 µM | hit rate 1.1% among 360,000 | AID 651610;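 active = mean replicate inhibition score of at least 50 and every replicate individually at or above 50; inconclusive = only one of the two criteria met; inactive = mean below 50 and not all replicates reaching 50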;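 note: 0% = plate neutral controls and 100% = maraviroc near 300 nM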
# Starred values were filed as active, the others as inactive; u = inconclusive; x = no result shown; [ ] = remark or other dose.
SMILES,FGF22 binding,EWS-Fli block,FN deposition inh,PAX8 inh HTS,PGC1a acetyl inh,Env fusion inh
C[C@@H]1CN([C@@H](C)CO)C(=O)Cc2cc(NC(=O)Nc3ccc(C(F)(F)F)cc3)ccc2O[C@@H]1CN(C)C(=O)Nc1cccc2ccccc12,0.5,67.5*,x,42.6,-11.5,-16.0[16.7 µM]
Cc1ccc(CN2CC(N3CCCC3)CS2(=O)=O)cc1 (centres undefined),0.3,-6.2,-2.4,-9.1,8.2,59.6*
C[C@@H]1CN([C@H](C)CO)C(=O)c2cc(NC(=O)Nc3ccc4c(c3)OCO4)ccc2O[C@H]1CN(C)S(C)(=O)=O,0.0,0.3,x,x,30.5,x
CCCc1ccc(C(C)NC(=S)NCc2ccc(F)cc2)cc1 (centres undefined),0.1,16.6,-1.2,x,2.6,40.6
CC1CC(=O)NN=C1c1ccc(N(C)C)c([N+](=O)[O-])c1 (centres undefined),x,x,0.9,x,3.4,73.0*
COCCN(C(=O)CSc1nnc(-c2ccccc2F)n1C)c1c(N)n(Cc2ccccc2)c(=O)[nH]c1=O,43.2*,-13.2,4.7,1.5,-0.6,4.3
COc1cccc(-c2cnc3c(c2)C(=O)N([C@H](C)CO)C[C@H](C)[C@H](CN(C)S(=O)(=O)c2cccs2)O3)c1,-0.2,1.7,1.7,x,-11.2,x
COc1ccc(/C=C2\SC(=S)N(CCC(=O)Nc3cccc(O)c3)C2=O)cc1OC,-0.2,-35.4,5.5,1.7,8.4,-4.7
Cc1ccc(S(=O)(=O)N2CC[C@@H]3[C@H]2c2cc(-c4ccc(C#N)cc4)ccc2N(C)[C@H]3CO)cc1,0.0,0.9,6.6,22.1,-8.8,x
CC1CCN(S(=O)(=O)c2ccc(C(=O)Nc3nnc(-c4ccco4)o3)cc2)CC1,0.1,33.9,-0.6,8.0,x,32.9
C[C@@H]1CCCCO[C@@H](CN(C)Cc2ccc(C(F)(F)F)cc2)[C@H](C)CN([C@H](C)CO)C(=O)c2cc(NC(=O)Nc3ccc(F)cc3)ccc2O1,-0.4,11.0,-5.6,69.0*,-15.6,59.9*[16.7 µM]
CCCn1c(N)c(C(=O)CSc2nnc(C3CC3)n2-c2ccccc2)c(=O)[nH]c1=O,0.0,-1.1,-2.2,-5.0,3.2,-6.8
CCCNC(=O)N1C[C@H](O)COC[C@@H]2O[C@@H](CC(=O)N[C@@H]3CCN(Cc4ccccc4)C3)CC[C@H]21,0.0,-1.6,-1.2,-4.1,4.3,-26.8[16.7 µM]
O=C(NCc1ccccc1)C1Cc2c(-c3ccc(Cl)cc3)ccnc2O1 (centres undefined),-0.4,60.3*,1.0,23.0,-69.4,-19.4
Cc1ccc(-n2nnnc2SCC(=O)c2c(N)n(CC(C)C)c(=O)n(C)c2=O)cc1,x,x,x,x,-3.3,58.9*
O=C(Cn1nnc(-c2cccs2)n1)NCc1cccs1,43.2*,-2.4,-4.2,-4.8,x,-4.4
O=C(c1cc(S(=O)(=O)N2CCOCC2)c(Cl)cc1Cl)N1CCN(S(=O)(=O)c2cccc(F)c2)CC1,42.9*,7.5,2.9,-6.0,-15.0,-7.8
CCCn1c(SCC(=O)Nc2nc3ccccc3s2)nc2c1c(=O)n(C)c(=O)n2C,x,x,12.2,x,-23.4,63.6*
COc1ccc(-c2cc(C(F)(F)F)nc(S(=O)(=O)CCCC(=O)Nc3cccnc3Cl)n2)cc1OC,42.3,20.1,9.6,71.5*,x,1.8
CS(=O)(=O)N1CCCCC1c1cc(C(=O)Nc2cccc3c2CCCC3)no1 (centres undefined),-0.4,-5.2,-3.6,19.9,-3.0,-12.1
Cc1nc2nc(SCC(=O)c3cccc([N+](=O)[O-])c3)[nH]c2cc1Br,x,x,-3.3,-7.2,0.5,x
COc1ccc(/C=C/c2c([N+](=O)[O-])c(=O)n(C)c(=O)n2C)cc1,43.0*,6.9,x,3.0,x,6.5
CN1/C(=C/c2cccc[n+]2C)Sc2ccccc21,-0.1,30.7,-12.4,29.7,x,9.0
CCOc1ccccc1C(=O)NCC(=O)NNC(=O)CN(C)S(=O)(=O)c1ccc(Cl)cc1,0.0,10.5,-7.6,4.0,2.5,69.5*
COc1ccc(S(=O)(=O)NCc2ccccn2)cc1OC,0.3,-4.5,14.1,-85.4,4.0,14.0
SMILES,FGF22 binding,EWS-Fli block,FN deposition inh,PAX8 inh HTS,PGC1a acetyl inh,Env fusion inh
O=C(/C=C/c1ccccc1)NC(NC(=S)Nc1cccc(O)c1)C(Cl)(Cl)Cl (centres undefined),x,x,x,9.4,x,-32.5
CCOC(=O)c1ccc(NC(=O)N2CCN(C(=O)C3CCCO3)CC2)cc1 (centres undefined),43.2*,-0.2,2.1,-3.6,x,-49.4
CCN(CC)c1ccc(C(=C2C=CC(=[N+](CC)CC)C=C2)c2ccccc2)cc1,-0.2,39.6,37.7*,113.0*,x,80.6*
C[C@H]1CN([C@@H](C)CO)S(=O)(=O)c2ccc(C#CC3(O)CCCC3)cc2O[C@H]1CN(C)C(=O)Cc1ccncc1,-0.1,-8.3,-2.6,-12.3,8.4,-0.3[16.7 µM]
Cc1cc(C2=NNC(=NC3CC3)SC2)c(C)n1Cc1ccco1,-0.1,71.7*,0.8,6.4,x,12.6
CSc1nnc(C)c(=O)n1COC(=O)c1ccc([N+](=O)[O-])cc1,0.3,0.2,31.4*,6.1,7.5,12.8
CN1C(=O)c2cc(NC(=O)c3cscn3)ccc2OC[C@@H]2O[C@@H](CC(=O)N3CCCCC3)CC[C@H]21,-0.1,-0.4,2.4,7.4,-4.1,-13.9[16.7 µM]
C[C@@H]1CCCCO[C@H](CN(C)S(=O)(=O)c2ccc(F)cc2)[C@@H](C)CN([C@H](C)CO)C(=O)c2cc(NC(=O)CCCN(C)C)ccc2O1,0.0,-1.9,-15.0,-7.1,4.5,2.5[16.7 µM]
CC(C)CC(COCc1cccc(Cl)c1)N1CCN(C(=O)c2ccc(C(F)(F)F)cc2)CCC1=O (centres undefined),-0.3,5.1,-2.0,17.1,-5.6,59.3*
O=[N+]([O-])c1cccc(S(=O)(=O)Nc2nc3ccccc3nc2Nc2cccc(S(=O)(=O)N3CCCCC3)c2)c1,0.4,22.0,7.4,8.9,x,72.0*
Cc1cc(C)cc(OCc2nnc(N)s2)c1,0.0,23.3,-5.4,-2.7,x,1.8
CCCCCCCC[n+]1cccc(C(=O)N(CC)CC)c1,43.4*,8.9,3.1,1.7,x,-9.0
CC(=O)Nc1cccc(-c2ccnc3c2CC(C(=O)NCc2cccs2)O3)c1 (centres undefined),-0.2,72.3*,2.1,14.2,-1.6,-93.1

# Screening data: PubChem, Broad Institute
